Activity calls are given as the source filed them. The calls are words filed in the database; no cut-off is given here.

Common to all, as to assay type: functional, organism-based
Test [1] concerns Cercopithecidae. The test is described as follows: Induction of yawning and scratching was determined in Baboons at a dose 2.0 mg/kg; absent. Set-up: dose 2 mg/kg. In short, it runs like this:
(§1)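 Male or female baboons were given a single injection, with two animals per dose level. The same animals received the solvent alone 1 week later. Behaviour was scored by observation, including yawning, body scratching, motor activity, ptosis, posture and responsiveness.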

Test [2] has as its system Cercopithecidae. The test is described as follows: Psychotropic effects in Baboons at a dose 2.0 mg/kg; - = no change. Set-up: dose 2 mg/kg. An outline of the steps: as §1
The test system of test [3] is Cercopithecidae. The test is described as follows: Psychotropic effects in baboons at a dose 10.0 mg/kg;+/- = tranquility. On the set-up: dose 10 mg/kg. In short, it runs like this:
as §1

The test system of test [4] is Cercopithecidae. The test is described as follows: Induction of yawning and scratching was determined in Baboons at a dose 10.0 mg/kg; absent. On the set-up: dose 10 mg/kg. An outline of the steps:
as §1

Test [5] has as its system Cercopithecidae. The test is described as follows: Psychotropic effects in Baboons at a dose 5.0 mg/kg; +/- = tranquility. On the set-up: dose 5 mg/kg. An outline of the steps: as §1
Test [6] relates to Cercopithecidae. Put plainly: Induction of yawning and scratching was determined in Baboons at a dose 5.0 mg/kg; absent. Set-up: dose 5 mg/kg. An outline of the steps:
as §1

Test [7] has as its system Cercopithecidae. Put plainly: Psychotropic effects in Baboons at a dose 10.0 mg/kg; - = no change. On the set-up: dose 10 mg/kg. In short, it runs like this:
as §1

For test [8], the system named is Cercopithecidae. The test is described as follows: Induction of yawning and scratching was determined in Baboons at a dose 10.0 mg/kg; present. On the set-up: dose 10 mg/kg. In short, it runs like this:
as §1

Test [9] concerns Cercopithecidae. Put plainly: Induction of yawning and scratching was determined in Baboons at a dose 2.0 mg/kg; present. On the set-up: dose 2 mg/kg. In short, it runs like this:
as §1

The subject of test [10] is Cercopithecidae. The test is described as follows: Psychotropic effects in Baboons at a dose 5.0 mg/kg; - = no change. Set-up: dose 5 mg/kg. In short, it runs like this: as §1
Test [11] concerns Cercopithecidae. Put plainly: Induction of yawning and scratching was determined in Baboons at a dose 5.0 mg/kg; present. Set-up: dose 5 mg/kg. In short, it runs like this: as §1
The subject of test [12] is Cercopithecidae. The test is described as follows: Psychotropic effects in Baboons at a dose 2.0 mg/kg; + = drowsiness, decreased motor activity, occasional partial ptosis, occasional head drop. On the set-up: dose 2 mg/kg. In short, it runs like this: as §1
Test [13] deals with Cercopithecidae. The test is described as follows: Psychotropic effects in Baboons at a dose 1.0 mg/kg; - = no change. Set-up: dose 1 mg/kg. In short, it runs like this: as §1
For test [14], the system named is Cercopithecidae. Put plainly: Induction of yawning and scratching was determined in Baboons at a dose 1.0 mg/kg; absent. On the set-up: dose 1 mg/kg. In short, it runs like this: as §1
Test [15] relates to Cercopithecidae. The test is described as follows: Psychotropic effects in Baboons at a dose 4.0 mg/kg; - = no change. On the set-up: dose 4 mg/kg. In short, it runs like this: as §1
The test system of test [16] is Cercopithecidae. The test is described as follows: Induction of yawning and scratching was determined in Baboons at a dose 4.0 mg/kg; absent. On the set-up: dose 4 mg/kg. An outline of the steps:
as §1

The subject of test [17] is Cercopithecidae. Put plainly: Induction of yawning and scratching was determined in Baboons at a dose 0.5 mg/kg; absent. On the set-up: dose 0.5 mg/kg. An outline of the steps: as §1
Test [18] concerns Cercopithecidae. The test is described as follows: Psychotropic effects in Baboons at a dose 0.1 mg/kg; +/- = tranquility. On the set-up: dose 0.1 mg/kg. In short, it runs like this:
as §1

Test [19] has as its system Cercopithecidae. The test is described as follows: Psychotropic effects in Baboons at a dose 1.0 mg/kg; +++ = severe stupor and ataxia, full ptosis, immobility, crouched posture lasting for more than 3 h, and absence of reaction to external stimuli. Set-up: dose 1 mg/kg. In short, it runs like this: as §1
Test [20] has as its system Cercopithecidae. The test is described as follows: Induction of yawning and scratching was determined in Baboons at a dose 0.1 mg/kg; absent. Set-up: dose 0.1 mg/kg. In short, it runs like this:
as §1

In test [21] the test system is Cercopithecidae. Put plainly: Psychotropic effects in Baboons at a dose 0.5 mg/kg; ++ = stupor, ataxia, suppression of motor activity, full ptosis, typical crouched posture (thinker position) kept for up to 3 h. Set-up: dose 0.5 mg/kg. In short, it runs like this: as §1
Test [22] has as its system Cercopithecidae. Put plainly: Psychotropic effects in baboons at a dose 0.5 mg/kg; +++ = severe stupor and ataxia, full ptosis, immobility, crouched posture lasting for more than 3 h, and absence of reaction to external stimuli. Set-up: dose 0.5 mg/kg. In short, it runs like this:
as §1

Test [23] relates to Cercopithecidae. The test is described as follows: Psychotropic effects in Baboons at a dose 0.05 mg/kg; + = drowsiness, decreased motor activity, occasional partial ptosis, occasional head drop. Set-up: dose 0.05 mg/kg. An outline of the steps: as §1
Test [24] concerns Cercopithecidae. The test is described as follows: Induction of yawning and scratching was determined in Baboons at a dose 0.05 mg/kg; absent. On the set-up: dose 0.05 mg/kg. An outline of the steps:
as §1

The subject of test [25] is Cercopithecidae. The test is described as follows: Psychotropic effects in Baboons at a dose 0.1 mg/kg; ++ = stupor, ataxia, suppression of motor activity, full ptosis, typical crouched posture (thinker position) kept for up to 3 h. Set-up: dose 0.1 mg/kg. An outline of the steps:
as §1

For test [26], the system named is Cercopithecidae. Put plainly: Psychotropic effects in baboons at a dose 10.0 mg/kg; +/- = tranquility. On the set-up: dose 10 mg/kg. In short, it runs like this: as §1

For `CCCCCc1cc(O)c2c(c1)OC(C)(C)[C@@H]1CCC(CNC)CC21` (stereo partly drawn), the result in test [1], in [2], in test [4] and in test [6] was inactive. The Activity entry in test [3] and in test [5] was “+/-” each time.
As to `CCCCCc1cc(O)c2c(c1)OC(C)(C)[C@@H]1CC[C@H](CN(C)C)CC21` (stereo partly drawn), the outcome in test [2], in test [7] and in test [10] was inactive. Moreover, the Activity entry in test [8], in test [9] and in test [11] was “present” throughout.
With `CCCCCc1cc(O)c2c(c1)OC(C)(C)[C@@H]1CC[C@H](C)CC21` (stereo partly drawn), the Activity entry in test [12] is “drowsiness, decreased motor activity, occasional partial ptosis, occasional head drop”. In addition, the outcome in [1], in test [13] and in test [14] was inactive.
As to `CCCCCc1cc(O)c2c(c1)OC(C)(C)[C@@H]1CCC(CN(C)C)CC21` (stereo partly drawn), the result in [1], in test [2], in test [15] and in test [16] was inactive.
Regarding `CCCCCc1cc(O)c2c(c1)OC(C)(C)[C@@H]1CC[C@@H](C)CC21` (stereo partly drawn), the result in test [17], in test [14] and in test [20] was inactive. In addition, the Activity result in [18] was “+/-”; in test [19], “severe stupor and ataxia, full ptosis, immobility, crouched posture lasting for more than 3 h, and absence of reaction to external stimuli”; in test [21], “severe stupor and ataxia, full ptosis, immobility, crouched posture lasting for more than 3 h, and absence of reaction to external stimuli”.
As for `CCCCCc1cc(O)c2c(c1)OC(C)(C)[C@@H]1CC=C(C)C[C@@H]21`, the outcome in [22] and in test [25] was Active. The result in test [17], in test [24] and in test [20] was inactive. Also, the Activity entry in [23] was “Weak activity”.
Consider `CCCCCc1cc(O)c2c(c1)OC(C)(C)[C@@H]1CC[C@H](CNC)CC21` (stereo partly drawn), for which the result in test [2] and in test [10] was inactive. The Activity entry in test [26] is given as “+/-”; in test [8] it was “present”; in test [9] it was “present”; in test [11], “present”.

The values are drawn from ChEMBL document CHEMBL1122624, “Activity of novel aminocannabinoids in baboons” (J Med Chem, 1984).
